Experimental data: ChEMBL document CHEMBL1811853, “Design and evaluation of 3-aminopyrazolopyridinone kinase inhibitors inspired by the natural product indirubin” (Bioorg Med Chem, 2011)

How the values were obtained:
[1] = biological target: MAP kinase-activated protein kinase 2 (Homo sapiens, UniProt P49137); assay: Inhibition of MAPKAPK2 at 30 uM by microfluidic mobility shift assay
Outline: (§1)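 Single-concentration screen, singlicate, 30 uM final (diluted from 1 mM DMSO solutions), fluorescently tagged peptide substrate appropriate to each kinase, ATP at apparent Km for each protein. Phosphorylated and unphosphorylated peptides separated electrophoretically; conversion is the phosphorylated peak area over the sum of both peaks. No-inhibitor and no-ATP controls; H89 reference on each plate.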

[2] = biological target: T1, Aurora kinase A (Homo sapiens) (UniProt O14965); assay: Inhibition of AurA at 30 uM by microfluidic mobility shift assay; outline: as §1
T1 sequence (whole entry): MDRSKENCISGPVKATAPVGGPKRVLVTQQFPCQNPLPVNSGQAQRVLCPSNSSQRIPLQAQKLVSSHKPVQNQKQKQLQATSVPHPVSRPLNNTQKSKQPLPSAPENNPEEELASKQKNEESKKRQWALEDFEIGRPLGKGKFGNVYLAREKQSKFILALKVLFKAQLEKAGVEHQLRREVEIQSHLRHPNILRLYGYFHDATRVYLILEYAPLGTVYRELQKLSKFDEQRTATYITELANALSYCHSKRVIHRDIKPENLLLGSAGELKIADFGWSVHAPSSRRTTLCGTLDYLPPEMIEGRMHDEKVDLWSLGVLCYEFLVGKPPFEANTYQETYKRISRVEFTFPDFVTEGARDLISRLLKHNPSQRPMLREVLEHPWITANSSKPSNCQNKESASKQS

[3] = biological target: Ribosomal protein S6 kinase alpha-1 (Homo sapiens) (UniProt Q15418); assay: Inhibition of RSK1 at 30 uM by microfluidic mobility shift assay; outline: as §1
[4] = biological target: T2, MAP kinase-activated protein kinase 5 (Homo sapiens) (UniProt Q8IW41); assay: Inhibition of PRAK1 at 30 uM by microfluidic mobility shift assay; outline: as §1
T2 sequence (whole entry): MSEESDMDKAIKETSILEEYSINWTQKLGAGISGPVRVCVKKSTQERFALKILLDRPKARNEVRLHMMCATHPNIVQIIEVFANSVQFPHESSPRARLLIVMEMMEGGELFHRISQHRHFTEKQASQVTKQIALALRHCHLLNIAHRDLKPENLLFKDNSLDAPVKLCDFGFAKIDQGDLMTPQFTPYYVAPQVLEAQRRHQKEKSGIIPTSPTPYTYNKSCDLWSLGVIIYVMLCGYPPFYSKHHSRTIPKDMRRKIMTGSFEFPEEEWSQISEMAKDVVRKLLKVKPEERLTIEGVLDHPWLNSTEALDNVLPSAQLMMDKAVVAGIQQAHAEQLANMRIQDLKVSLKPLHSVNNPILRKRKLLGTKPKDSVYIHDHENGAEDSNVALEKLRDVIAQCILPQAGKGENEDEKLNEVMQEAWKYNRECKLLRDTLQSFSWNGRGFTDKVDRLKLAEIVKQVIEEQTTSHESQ

[5] = biological target: Mitogen-activated protein kinase 3 (Homo sapiens) (UniProt P27361); assay: Inhibition of ERK1 at 30 uM by microfluidic mobility shift assay; outline: as §1
[6] = biological target: T3, Serine/threonine-protein kinase Chk1 (Homo sapiens) (UniProt O14757); assay: Inhibition of CHK1 at 30 uM by microfluidic mobility shift assay; outline: as §1
T3 sequence (whole entry): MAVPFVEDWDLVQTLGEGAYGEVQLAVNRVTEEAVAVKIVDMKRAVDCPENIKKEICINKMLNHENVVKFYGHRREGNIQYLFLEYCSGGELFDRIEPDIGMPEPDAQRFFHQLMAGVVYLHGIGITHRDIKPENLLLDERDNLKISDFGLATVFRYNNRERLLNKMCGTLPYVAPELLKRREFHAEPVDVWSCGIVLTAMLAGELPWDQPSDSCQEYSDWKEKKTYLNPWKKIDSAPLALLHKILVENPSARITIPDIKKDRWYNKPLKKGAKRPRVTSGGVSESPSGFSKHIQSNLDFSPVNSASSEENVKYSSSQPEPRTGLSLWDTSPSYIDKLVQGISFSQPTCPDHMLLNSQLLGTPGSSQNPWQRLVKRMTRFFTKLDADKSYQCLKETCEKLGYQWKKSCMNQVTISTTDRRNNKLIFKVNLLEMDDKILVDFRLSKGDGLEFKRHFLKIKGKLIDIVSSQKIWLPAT

[7] = biological target: Tyrosine-protein kinase ABL1 (Homo sapiens, UniProt P00519); assay: Inhibition of ABL at 30 uM by microfluidic mobility shift assay; outline: as §1
Tyrosine-protein kinase ABL1, sequence (P00519 whole entry): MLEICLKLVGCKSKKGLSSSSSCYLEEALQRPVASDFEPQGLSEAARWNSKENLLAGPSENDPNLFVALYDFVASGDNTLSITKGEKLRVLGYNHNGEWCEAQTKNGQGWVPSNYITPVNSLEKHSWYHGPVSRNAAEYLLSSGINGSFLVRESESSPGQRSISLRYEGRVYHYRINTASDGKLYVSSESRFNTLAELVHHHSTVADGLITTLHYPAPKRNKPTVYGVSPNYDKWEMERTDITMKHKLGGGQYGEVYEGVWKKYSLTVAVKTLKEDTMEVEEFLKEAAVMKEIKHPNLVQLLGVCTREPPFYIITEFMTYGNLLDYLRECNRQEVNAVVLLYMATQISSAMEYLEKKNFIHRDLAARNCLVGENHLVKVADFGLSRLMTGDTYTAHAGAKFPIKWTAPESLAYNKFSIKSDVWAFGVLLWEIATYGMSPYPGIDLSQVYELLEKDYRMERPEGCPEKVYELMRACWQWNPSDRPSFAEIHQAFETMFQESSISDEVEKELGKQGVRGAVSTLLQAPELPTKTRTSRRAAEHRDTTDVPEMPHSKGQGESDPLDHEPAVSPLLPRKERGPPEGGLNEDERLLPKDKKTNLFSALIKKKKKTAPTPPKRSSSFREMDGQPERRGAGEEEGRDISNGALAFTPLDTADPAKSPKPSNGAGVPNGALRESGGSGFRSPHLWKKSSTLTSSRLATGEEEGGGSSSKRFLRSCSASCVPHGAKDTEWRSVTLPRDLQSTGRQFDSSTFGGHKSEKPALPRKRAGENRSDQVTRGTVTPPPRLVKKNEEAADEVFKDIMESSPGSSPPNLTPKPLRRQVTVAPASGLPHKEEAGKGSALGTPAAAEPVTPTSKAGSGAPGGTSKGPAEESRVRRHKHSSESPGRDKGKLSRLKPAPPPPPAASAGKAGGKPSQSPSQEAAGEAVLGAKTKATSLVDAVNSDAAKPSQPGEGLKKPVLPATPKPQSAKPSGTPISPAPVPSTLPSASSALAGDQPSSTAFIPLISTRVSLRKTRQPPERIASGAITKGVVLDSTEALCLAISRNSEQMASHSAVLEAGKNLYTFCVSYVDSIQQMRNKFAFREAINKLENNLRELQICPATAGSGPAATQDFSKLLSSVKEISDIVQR

[8] = biological target: Tyrosine-protein kinase Fyn (Homo sapiens, UniProt P06241); assay: Inhibition of FYN at 30 uM by microfluidic mobility shift assay; outline: as §1
[9] = biological target: Tyrosine-protein kinase Lyn (Homo sapiens, UniProt P07948); assay: Inhibition of LYN at 30 uM by microfluidic mobility shift assay; outline: as §1
Tyrosine-protein kinase Lyn, sequence (P07948 2-512 limits assumed): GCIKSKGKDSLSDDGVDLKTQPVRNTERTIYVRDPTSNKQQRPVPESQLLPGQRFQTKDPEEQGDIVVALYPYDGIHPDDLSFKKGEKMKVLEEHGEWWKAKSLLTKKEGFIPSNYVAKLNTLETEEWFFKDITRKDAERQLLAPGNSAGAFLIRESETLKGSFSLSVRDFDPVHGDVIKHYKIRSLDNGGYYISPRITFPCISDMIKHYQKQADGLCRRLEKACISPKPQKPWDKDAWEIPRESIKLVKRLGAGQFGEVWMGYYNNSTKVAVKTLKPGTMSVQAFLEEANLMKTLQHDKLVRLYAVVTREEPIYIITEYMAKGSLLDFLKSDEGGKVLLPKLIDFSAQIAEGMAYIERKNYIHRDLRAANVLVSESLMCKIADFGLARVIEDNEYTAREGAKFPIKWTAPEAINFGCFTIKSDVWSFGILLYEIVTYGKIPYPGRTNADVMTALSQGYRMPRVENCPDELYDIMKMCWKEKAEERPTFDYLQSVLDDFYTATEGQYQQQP

[10] = biological target: Serine/threonine-protein kinase Chk2 (Homo sapiens, UniProt O96017); assay: Inhibition of CHK2 at 30 uM by microfluidic mobility shift assay; outline: as §1
[11] = biological target: Tyrosine-protein kinase Lck (Homo sapiens, UniProt P06239); assay: Inhibition of LCK at 30 uM by microfluidic mobility shift assay; outline: as §1
Tyrosine-protein kinase Lck, sequence (P06239 2-509 limits assumed): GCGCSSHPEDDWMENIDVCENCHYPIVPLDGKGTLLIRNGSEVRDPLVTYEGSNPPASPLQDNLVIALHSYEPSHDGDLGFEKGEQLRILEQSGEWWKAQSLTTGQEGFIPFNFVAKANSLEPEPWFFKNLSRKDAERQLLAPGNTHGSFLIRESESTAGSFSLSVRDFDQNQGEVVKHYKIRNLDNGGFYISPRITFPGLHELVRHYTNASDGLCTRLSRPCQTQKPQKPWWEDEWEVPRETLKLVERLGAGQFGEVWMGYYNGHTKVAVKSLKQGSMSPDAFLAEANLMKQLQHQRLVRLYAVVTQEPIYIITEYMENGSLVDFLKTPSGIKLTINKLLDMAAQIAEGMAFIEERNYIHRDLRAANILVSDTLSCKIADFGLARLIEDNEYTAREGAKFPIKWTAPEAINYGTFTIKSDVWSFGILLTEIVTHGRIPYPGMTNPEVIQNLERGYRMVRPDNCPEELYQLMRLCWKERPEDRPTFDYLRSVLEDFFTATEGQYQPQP

[12] = biological target: Proto-oncogene tyrosine-protein kinase Src (Homo sapiens, UniProt P12931); assay: Inhibition of SRC at 30 uM by microfluidic mobility shift assay; outline: as §1
[13] = biological target: Glycogen synthase kinase-3 beta (Homo sapiens) (UniProt P49841); assay: Inhibition of GSK3B at 30 uM by microfluidic mobility shift assay; outline: as §1
Glycogen synthase kinase-3 beta (Homo sapiens), sequence (P49841 whole entry, looked up): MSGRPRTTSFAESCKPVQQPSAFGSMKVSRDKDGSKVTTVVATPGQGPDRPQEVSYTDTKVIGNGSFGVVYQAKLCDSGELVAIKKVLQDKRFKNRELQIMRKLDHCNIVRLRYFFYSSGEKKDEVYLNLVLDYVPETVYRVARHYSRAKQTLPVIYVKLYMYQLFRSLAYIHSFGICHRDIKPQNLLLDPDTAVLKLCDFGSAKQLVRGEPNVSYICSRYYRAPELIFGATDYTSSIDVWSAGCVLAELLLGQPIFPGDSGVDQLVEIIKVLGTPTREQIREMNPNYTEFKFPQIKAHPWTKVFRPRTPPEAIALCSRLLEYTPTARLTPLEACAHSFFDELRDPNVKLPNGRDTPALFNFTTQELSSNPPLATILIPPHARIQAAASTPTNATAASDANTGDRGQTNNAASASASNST

[14] = biological target: Mitogen-activated protein kinase 1 (Homo sapiens) (UniProt P28482); assay: Inhibition of ERK2 at 30 uM by microfluidic mobility shift assay; outline: as §1
[15] = Inhibition of PKA at 30 uM by microfluidic mobility shift assay; outline: as §1
[16] = biological target: RAC-beta serine/threonine-protein kinase (Homo sapiens) (UniProt P31751); assay: Inhibition of AKT2 at 30 uM by microfluidic mobility shift assay; outline: as §1
[17] = biological target: Insulin receptor (Homo sapiens) (UniProt P06213); assay: Inhibition of INSR at 30 uM by microfluidic mobility shift assay; outline: as §1
Insulin receptor (Homo sapiens), sequence (P06213 28-758 limits assumed): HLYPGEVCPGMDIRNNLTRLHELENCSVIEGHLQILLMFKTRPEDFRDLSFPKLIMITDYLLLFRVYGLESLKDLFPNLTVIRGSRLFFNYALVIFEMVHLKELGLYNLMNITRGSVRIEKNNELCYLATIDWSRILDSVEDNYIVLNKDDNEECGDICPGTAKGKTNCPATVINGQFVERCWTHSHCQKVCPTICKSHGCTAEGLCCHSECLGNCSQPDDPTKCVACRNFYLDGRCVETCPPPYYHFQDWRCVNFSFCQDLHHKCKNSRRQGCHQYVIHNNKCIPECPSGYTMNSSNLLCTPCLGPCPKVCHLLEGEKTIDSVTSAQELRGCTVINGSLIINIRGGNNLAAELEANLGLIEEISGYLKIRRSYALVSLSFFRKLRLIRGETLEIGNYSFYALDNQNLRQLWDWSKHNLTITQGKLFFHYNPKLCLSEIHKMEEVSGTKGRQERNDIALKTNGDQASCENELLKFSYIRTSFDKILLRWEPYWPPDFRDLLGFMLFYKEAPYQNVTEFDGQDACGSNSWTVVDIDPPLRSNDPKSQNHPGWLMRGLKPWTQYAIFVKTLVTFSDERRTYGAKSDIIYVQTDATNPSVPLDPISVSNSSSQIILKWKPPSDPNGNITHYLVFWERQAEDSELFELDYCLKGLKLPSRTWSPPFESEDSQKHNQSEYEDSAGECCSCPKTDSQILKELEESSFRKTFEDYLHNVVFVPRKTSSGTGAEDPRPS
Insulin receptor (Homo sapiens), sequence (P06213 763-1382 limits assumed): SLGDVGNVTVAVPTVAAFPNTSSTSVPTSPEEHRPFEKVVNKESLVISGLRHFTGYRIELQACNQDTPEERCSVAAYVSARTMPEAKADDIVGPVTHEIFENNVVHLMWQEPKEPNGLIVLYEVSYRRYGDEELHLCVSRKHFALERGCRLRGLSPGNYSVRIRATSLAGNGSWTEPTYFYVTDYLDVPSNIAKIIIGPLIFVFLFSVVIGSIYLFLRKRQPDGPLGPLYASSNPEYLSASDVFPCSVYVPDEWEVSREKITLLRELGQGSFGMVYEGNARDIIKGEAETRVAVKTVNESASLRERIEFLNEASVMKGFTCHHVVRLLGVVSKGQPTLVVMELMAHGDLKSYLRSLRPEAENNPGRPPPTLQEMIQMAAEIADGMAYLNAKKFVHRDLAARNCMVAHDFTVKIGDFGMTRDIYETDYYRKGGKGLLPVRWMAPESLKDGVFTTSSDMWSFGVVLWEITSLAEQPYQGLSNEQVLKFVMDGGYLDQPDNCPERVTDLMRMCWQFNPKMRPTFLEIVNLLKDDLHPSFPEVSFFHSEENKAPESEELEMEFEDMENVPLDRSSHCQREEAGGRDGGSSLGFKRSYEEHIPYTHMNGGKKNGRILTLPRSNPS

[18] = biological target: Mitogen-activated protein kinase 14 (Homo sapiens, UniProt Q16539); assay: Inhibition of p38alpha at 30 uM by microfluidic mobility shift assay; outline: as §1
Mitogen-activated protein kinase 14, sequence (Q16539 whole entry): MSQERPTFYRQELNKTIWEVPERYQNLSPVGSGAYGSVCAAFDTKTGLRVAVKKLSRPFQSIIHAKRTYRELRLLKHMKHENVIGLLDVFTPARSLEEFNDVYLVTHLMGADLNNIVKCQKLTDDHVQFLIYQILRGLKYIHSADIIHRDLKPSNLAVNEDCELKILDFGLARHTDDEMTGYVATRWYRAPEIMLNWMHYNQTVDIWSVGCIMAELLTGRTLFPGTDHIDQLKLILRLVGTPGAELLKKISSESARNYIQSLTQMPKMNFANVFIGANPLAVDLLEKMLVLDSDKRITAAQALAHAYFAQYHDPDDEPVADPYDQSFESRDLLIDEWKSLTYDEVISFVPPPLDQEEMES

[19] = biological target: RAC-alpha serine/threonine-protein kinase (Homo sapiens) (UniProt P31749); assay: Inhibition of AKT1 at 30 uM by microfluidic mobility shift assay; outline: as §1
RAC-alpha serine/threonine-protein kinase (Homo sapiens), sequence (P31749 whole entry): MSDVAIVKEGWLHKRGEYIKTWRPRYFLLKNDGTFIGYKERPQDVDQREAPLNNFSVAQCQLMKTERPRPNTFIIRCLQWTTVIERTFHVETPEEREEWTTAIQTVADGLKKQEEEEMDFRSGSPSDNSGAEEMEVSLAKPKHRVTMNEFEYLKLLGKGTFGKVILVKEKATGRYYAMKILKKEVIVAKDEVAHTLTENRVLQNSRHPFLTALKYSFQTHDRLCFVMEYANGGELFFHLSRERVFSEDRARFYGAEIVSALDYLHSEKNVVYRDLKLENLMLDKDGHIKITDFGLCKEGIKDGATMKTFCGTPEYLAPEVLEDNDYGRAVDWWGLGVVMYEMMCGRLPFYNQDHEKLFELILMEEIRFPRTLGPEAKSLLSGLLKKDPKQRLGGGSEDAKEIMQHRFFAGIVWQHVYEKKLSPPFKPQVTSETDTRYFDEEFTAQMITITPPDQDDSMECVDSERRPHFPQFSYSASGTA

[20] = biological target: Ribosomal protein S6 kinase alpha-5 (Homo sapiens) (UniProt O75582); assay: Inhibition of MSK1 at 30 uM by microfluidic mobility shift assay; outline: as §1
[21] = biological target: T4, Serine/threonine-protein kinase D2 (Homo sapiens) (UniProt Q9BZL6); assay: Inhibition of PKD2 at 30 uM by microfluidic mobility shift assay; outline: as §1
T4 sequence (whole entry): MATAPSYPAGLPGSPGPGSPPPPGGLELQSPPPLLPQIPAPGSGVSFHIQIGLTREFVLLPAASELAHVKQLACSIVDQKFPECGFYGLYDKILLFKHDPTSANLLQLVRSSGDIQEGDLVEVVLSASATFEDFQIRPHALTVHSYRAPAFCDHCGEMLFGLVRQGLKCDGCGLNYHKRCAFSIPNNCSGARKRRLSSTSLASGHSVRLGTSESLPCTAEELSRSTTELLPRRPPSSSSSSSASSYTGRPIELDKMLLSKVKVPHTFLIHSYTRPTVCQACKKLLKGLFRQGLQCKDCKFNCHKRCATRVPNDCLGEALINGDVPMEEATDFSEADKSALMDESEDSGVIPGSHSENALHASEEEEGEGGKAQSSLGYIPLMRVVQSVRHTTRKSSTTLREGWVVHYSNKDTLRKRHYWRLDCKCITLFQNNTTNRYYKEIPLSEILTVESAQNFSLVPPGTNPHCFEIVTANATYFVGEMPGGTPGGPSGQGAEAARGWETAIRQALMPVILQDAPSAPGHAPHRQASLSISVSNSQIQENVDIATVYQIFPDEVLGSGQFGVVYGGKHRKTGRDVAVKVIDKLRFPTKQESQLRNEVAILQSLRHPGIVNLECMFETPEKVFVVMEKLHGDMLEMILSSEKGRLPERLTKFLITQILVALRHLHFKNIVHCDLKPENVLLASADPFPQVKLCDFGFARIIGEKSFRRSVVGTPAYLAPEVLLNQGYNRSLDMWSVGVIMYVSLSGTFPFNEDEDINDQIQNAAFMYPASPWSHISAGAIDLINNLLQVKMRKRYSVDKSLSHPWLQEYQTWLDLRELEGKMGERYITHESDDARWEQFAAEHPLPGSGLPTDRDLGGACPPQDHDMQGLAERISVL

| inhibition [1] [%] | inhibition [2] [%] | inhibition [3] [%] | inhibition [4] [%] | inhibition [5] [%] | inhibition [6] [%] | inhibition [7] [%] | inhibition [8] [%] | inhibition [9] [%] | inhibition [10] [%] | inhibition [11] [%] | inhibition [12] [%] | inhibition [13] [%] | inhibition [14] [%] | inhibition [15] [%] | inhibition [16] [%] | inhibition [17] [%] | inhibition [18] [%] | inhibition [19] [%] | inhibition [20] [%] | SMILES | further results |
| --- | --- | --- | --- | --- | --- | --- | --- | --- | --- | --- | --- | --- | --- | --- | --- | --- | --- | --- | --- | --- | --- |
| 11 | 13 | -3 | 1 | 4 | 2 | 4 | 4 | 5 | 12 | 11 | 5 | 13 | 0 | 8 | 1 | 2 | -5 | 2 | 2 | Cc1cc2[nH]ncc2c(=O)[nH]1 | – |
| 7 | 31 | 11 | 13 | 8 | – | 11 | 3 | 8 | 7 | 6 | 6 | 9 | 4 | 19 | -3 | 5 | 2 | -1 | 13 | Cc1cc2[nH]nc(N)c2cn1 | inhibition [21]: 25% |
| -2 | 17 | 1 | 5 | 4 | -5 | 15 | 9 | 17 | 3 | 10 | 7 | 8 | -1 | -2 | 12 | 3 | 2 | -8 | 4 | Cc1cc2c(c(N)nn2C)c(N2CCOCC2)n1 | inhibition [21]: -4% |
| 41 | 71 | – | 37 | – | – | 8 | – | – | – | – | 18 | 10 | – | 100 | – | 3 | 5 | – | – | O=S(=O)(NCCNC/C=C/c1ccc(Br)cc1)c1cccc2cnccc12 | – |
| 1 | 3 | -3 | 2 | 5 | 6 | 19 | 13 | 29 | 7 | 13 | 9 | 4 | 1 | 4 | 3 | 3 | 55 | -1 | -2 | Nc1c2cnc(-c3ccccc3)cc2nn1-c1ccccc1 | – |
| 7 | 10 | 4 | 10 | 4 | -1 | 7 | 7 | 8 | 4 | 12 | 7 | 7 | 6 | 2 | -7 | -2 | 10 | 1 | 10 | Cc1cc2nn(-c3ccccc3)c(N)c2c(N2CCCCC2)n1 | inhibition [21]: 5% |
| 7 | 41 | 23 | 17 | 13 | – | 19 | 8 | 11 | 4 | 6 | 4 | 8 | 1 | 6 | 0 | -2 | 4 | 6 | 7 | Cc1cc2c(c(N)nn2C)c(N2CCCCC2)n1 | inhibition [21]: 16% |
| 1 | 72 | 30 | 5 | 15 | 13 | 24 | 43 | 51 | 23 | 44 | 45 | 73 | 7 | 71 | 7 | 0 | -3 | 17 | 74 | Cc1cc2[nH]nc(N)c2c(N2CCOCC2)n1 | – |
